A selection: hits, their analogues and other compounds. The true share with any hit is near 2.8%.
EBI2 block – EBI2 receptor antagonists, beta-arrestin recruitment, primary screen, cell-based, luminescence, 7a,25-OHC stimulation, uHTS. G-protein coupled receptor 183 (Homo sapiens), P32249. 7a,25-OHC stimulated. inhibition, % at 5 µM. actives 0.81% (n = 360,000); in the data active = inhibition above about 38%;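 also: enzyme fragment complementation signal reports receptor beta-arrestin coupling in cells; 0% = agonist plus DMSO wells and 100% = wells without agonist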
MC4R antag cAMP – MC4R antagonists of cAMP signaling, primary screen, cell-based, TR-FRET, antagonist arm of biased-ligand search. Melanocortin receptor 4 (Homo sapiens), P32245. inhibition, % at 6.5 µM. actives 0.48% (n = 360,000). MC4R-expressing cells, MTII-stimulated cAMP, LANCE TR-FRET. AID 540295, 2011;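 active = inhibition above its plate's cutoff, the mean of tested wells on that plate plus 3 SD, cut at about 29% in these data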;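 also: 0% = Melanotan II alone and 100% = Melanotan II plus saturating MCL0020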
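Assay system: human MC4R-expressing U2OS cells; reagent: Melanotan II stimulation of cells; dosing: 6.5 µM single dose; timing: compound 30 min, challenge 1 h, detection 1 h; signal: TR-FRET cAMP assay; replicates: one well per compound, no replicates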
MC4R ag barr – MC4R agonists recruiting beta-arrestin, primary screen, cell-based, luminescence, agonist arm of biased-ligand search. Melanocortin receptor 4 (Homo sapiens), P32245. activation, % at 8.9 µM. actives 0.98% (n = 360,000). U2OS MC4R beta-arrestin complementation; percent of melanotan II response, DMSO zero;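 active = activation above a per-plate cutoff, the mean activation of sample wells on that plate plus 3 SD, cut at about 8% in these data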
HTR2A ag – mouse Htr2a agonists via beta-arrestin recruitment, primary screen, cell-based, luminescence. 5-hydroxytryptamine receptor 2A (Mus musculus), P35363. CHO-K1 mHTR2A beta-arrestin complementation; percent of 30 µM serotonin response. activation, % at 7.6 µM. actives 0.66% (n = 360,000). AID 624169, 2012;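 active = activation above a run cutoff, the mean activation of all tested compounds plus 3 SD, cut at about 14% in these data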;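 also: 0% = plate median of compound wells and 100% = 30 µM serotonin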
Target sequence (P35363 whole entry, looked up): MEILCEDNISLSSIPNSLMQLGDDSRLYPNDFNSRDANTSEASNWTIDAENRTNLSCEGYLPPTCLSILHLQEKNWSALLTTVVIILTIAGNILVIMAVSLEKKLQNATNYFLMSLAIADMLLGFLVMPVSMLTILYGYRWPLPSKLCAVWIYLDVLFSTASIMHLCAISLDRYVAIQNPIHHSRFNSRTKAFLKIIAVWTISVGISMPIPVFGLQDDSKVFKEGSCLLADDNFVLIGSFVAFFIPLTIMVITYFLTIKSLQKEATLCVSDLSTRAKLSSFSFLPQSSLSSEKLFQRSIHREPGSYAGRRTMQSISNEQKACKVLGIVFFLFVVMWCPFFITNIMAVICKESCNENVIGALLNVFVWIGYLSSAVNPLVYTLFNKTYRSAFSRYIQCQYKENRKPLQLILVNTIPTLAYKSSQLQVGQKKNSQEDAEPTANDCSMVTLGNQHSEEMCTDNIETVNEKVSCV
OPRM1 ag – OPRM1 agonists via beta-arrestin recruitment, confirmation, counter-screen for mouse HTR2A agonist project, cell-based, luminescence, single concentration. shares compounds with HTR2A ag. AID 624380, 2012. U2OS OPRM1 beta-arrestin PathHunter; DMSO 0%, DAMGO 9.3 µM 100%. activation, % at 9.3 µM. actives 5.3% (n = 2,300);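 active = mean activation above the mean of DMSO-only wells plus 3 SD, cut at about 0.5% in these data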
HTR2A ag conf – mouse HTR2A agonists, beta-arrestin recruitment, confirmation, cell-based, luminescence, CHO-K1 PathHunter, triplicate. shares compounds with HTR2A ag. DMSO 0%, 30 µM serotonin 100%. activation, % at 7.6 µM. actives 19% (n = 2,300). AID 624381, 2012;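 active = mean activation across triplicates above the hit threshold derived in the original primary screen, cut at about 15% in these data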
Active calls of the source: *.

For CC(CN1CCCCC1)OC(=O)/C=C/c1ccccc1 (configuration not stated) the results were EBI2 block 1.3, MC4R antag cAMP 13.1, MC4R ag barr -1.3, HTR2A ag 17.4*, OPRM1 ag -0.5 and HTR2A ag conf 1.4.
Screening CCOC(=O)C(=O)Nc1nnc(COc2ccccc2)s1 returned EBI2 block -2.3, MC4R antag cAMP 13.8, MC4R ag barr 1.1 and HTR2A ag 3.4.
Screening COc1ccc(CNC(=O)CN(C(=O)CCC(=O)Nc2ccccn2)c2ccc(C)cc2)cc1 returned EBI2 block 10.2, MC4R antag cAMP 8.5, MC4R ag barr -2.1, HTR2A ag 29.7*, OPRM1 ag -0.7 and HTR2A ag conf -5.0.
`CC(OC(=O)CCCN=C1NS(=O)(=O)c2ccccc21)C(=O)Nc1ccccc1F` (configuration not stated) gave EBI2 block 4.3, MC4R antag cAMP 8.4, MC4R ag barr -1.1, HTR2A ag 25.4*, OPRM1 ag -0.6 and HTR2A ag conf -4.4.
C[C@@H]1CCCCO[C@@H](CN(C)C(=O)c2ccncc2)[C@@H](C)CN([C@H](C)CO)C(=O)c2cc(NC(=O)Cc3ccccc3)ccc2O1 was read as EBI2 block 8.9, MC4R antag cAMP 2.9, MC4R ag barr -1.6 and HTR2A ag -2.8.
Screening Cc1cccc(C)c1NC(=O)c1cc(S(=O)(=O)N2CCc3ccccc32)cn1C returned EBI2 block 1.7, MC4R antag cAMP 4.4, MC4R ag barr 4.6, HTR2A ag 20.8*, OPRM1 ag -0.4 and HTR2A ag conf -2.8.
`Cc1ccc(CNC(=O)CCC(=O)n2ncc3cc(C)ccc32)cc1` gave EBI2 block -4.9, MC4R antag cAMP 4.8, MC4R ag barr 1.5 and HTR2A ag 1.3.
Screening O=C(CN1C(=O)C2CC=CCC2C1=O)Nc1nc2ccccc2s1 (configuration not stated) returned EBI2 block 0.9, MC4R antag cAMP 6.0, MC4R ag barr -3.6, HTR2A ag 15.5*, OPRM1 ag -0.6 and HTR2A ag conf -2.0.
CC(=O)Nc1ccc(Nc2nc(C)c([N+](=O)[O-])c(N(C)c3ccccc3)n2)cc1 was read as EBI2 block -7.5, MC4R antag cAMP 1.8, MC4R ag barr -1.0, HTR2A ag 25.1*, OPRM1 ag -0.5 and HTR2A ag conf -4.8.
`Cc1cc(N2CCN(c3nc4ccccc4s3)CC2)n2ncnc2n1` gave EBI2 block -5.3, MC4R antag cAMP 2.5, MC4R ag barr 0.4, HTR2A ag 21.6*, OPRM1 ag -0.5 and HTR2A ag conf 3.7.
Screening Clc1ccc(CNc2ccc(N3CCN(Cc4ccccc4)CC3)cc2)cc1 returned EBI2 block 27.5, MC4R antag cAMP 4.2, MC4R ag barr 0.4 and HTR2A ag -6.9.
For COCCn1nnnc1C(c1cccs1)N1CCN(c2nc3ccccc3s2)CC1 (configuration not stated) the results were EBI2 block 7.9, MC4R antag cAMP -2.0, MC4R ag barr 0.5 and HTR2A ag -5.5.
For CN(C)S(=O)(=O)c1ccc(Cl)c(NC(=O)CN2CCc3ccccc3C2)c1 the results were EBI2 block 1.8, MC4R antag cAMP 14.3, MC4R ag barr -0.3, HTR2A ag 22.6*, OPRM1 ag 0.1 and HTR2A ag conf 82.0*.
Screening CCOc1ccc(-c2nnc3ccc(SCC(=O)Nc4nc5ccc(C)cc5s4)nn23)cc1 returned EBI2 block 2.8, MC4R antag cAMP 13.1, MC4R ag barr -0.7, HTR2A ag 16.5*, OPRM1 ag -0.4 and HTR2A ag conf -2.2.
C[C@H]1CN([C@@H](C)CO)C(=O)CCCn2nncc2CO[C@H]1CN(C)S(=O)(=O)c1ccc2c(c1)OCCCO2 was read as EBI2 block 0.6, MC4R antag cAMP -1.7, MC4R ag barr 0.5 and HTR2A ag -0.8.
Screening O=C(COC(=O)C1CC2C=CC1C2)Nc1c(Br)cc([N+](=O)[O-])cc1Br (configuration not stated) returned EBI2 block -2.2, MC4R antag cAMP 4.1, MC4R ag barr -0.5 and HTR2A ag 3.9.
For CCCCCC1C(=O)C[C@@H]2CCN3C(=O)CCC[C@H]1[C@H]23 (some centres not stated) the results were EBI2 block -8.0, MC4R antag cAMP 2.7, MC4R ag barr -0.7, HTR2A ag 16.8*, OPRM1 ag -0.6 and HTR2A ag conf -3.3.
`Fc1ccc(F)c(CN2CCN(c3ncccn3)CC2)c1` gave EBI2 block 9.7, MC4R antag cAMP -0.9, MC4R ag barr -0.8, HTR2A ag 43.8*, OPRM1 ag -0.8 and HTR2A ag conf 100.6*.
O=C(CSc1ccc2ccccc2c1)NCCc1ccc(O)c(O)c1 was read as EBI2 block 11.4, MC4R antag cAMP 12.7, MC4R ag barr -2.6, HTR2A ag 31.1*, OPRM1 ag -0.2 and HTR2A ag conf 100.9*.
CCOC(=O)C1=NOC2COC3(CCN(c4ncccn4)CC3)OCC12 (configuration not stated) was read as EBI2 block -4.4, MC4R antag cAMP -7.2, MC4R ag barr -1.4, HTR2A ag 14.8*, OPRM1 ag 0.6* and HTR2A ag conf 6.2.
For O=C(O)/C=C/C(=O)N1CCN(c2cccc(Cl)c2)CC1 the results were EBI2 block -4.0, MC4R antag cAMP -13.6, MC4R ag barr 3.1, HTR2A ag 30.7*, OPRM1 ag -0.7 and HTR2A ag conf 3.8.
For CCCCNc1nc(=S)n(-c2ccccc2)c(C)c1C(C)=O the results were EBI2 block -4.2, MC4R antag cAMP 1.1, MC4R ag barr 1.5 and HTR2A ag -5.8.
`O=C(c1cc(C2CC2)on1)N1CCN(C(c2ccccc2)c2ccccc2)CC1` gave EBI2 block 13.1, MC4R antag cAMP 0.5, MC4R ag barr 0.3 and HTR2A ag -1.0.
CCOC(=O)C1CCN(Cc2cccc(Oc3ccc(Cl)cc3)c2)CC1 was read as EBI2 block 2.8, MC4R antag cAMP 1.9, MC4R ag barr 1.4, HTR2A ag 20.2*, OPRM1 ag -0.3 and HTR2A ag conf 69.8*.
For COc1cccc(-c2cnc3c(NC=O)cc(-c4ccc(S(C)(=O)=O)cc4)cn23)c1 the results were EBI2 block 11.3, MC4R antag cAMP -16.8, MC4R ag barr 5.8 and HTR2A ag 3.2.
